Data set [1] is described as follows: Cellular uptake in human SKBR3 cells plasma membrane overexpressing HER2 at 0.4 uM after 24 hrs by membrane tracking-based confocal microscopic analysis. Format: ADME, cell-based. Conditions: sk-br-3, 24 h. The method, boiled down: (§1)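 SKBR-3 cells in chamber wells given 0.4 μM BODIPY conjugate at 37 °C for 24 or 48 h, PBS-washed and fixed in ice-cold methanol at −20 °C for 5 min. Membrane tracker (5 min) or Lyso tracker (30 min) in serum-free medium added at 37 °C. Mounted slides imaged by confocal microscopy at 40X under oil with argon and HeNe lasers to assess co-localization.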

The test system of data set [2] is SK-BR-3. In words: Cellular uptake in human SKBR3 cells overexpressing HER2 at 0.4 uM after 48 hrs by lyso tracking-based confocal microscopic analysis. Format: ADME, cell-based. Conditions: sk-br-3, 48 h. The method, boiled down:
as §1

For data set [3], the system named is SK-BR-3. Nature of the data set: Cellular uptake in human SKBR3 cells overexpressing HER2 at 1 to 10 uM by fluorescence plate reader analysis. Format: ADME, cell-based. The following applies: sk-br-3, 10 µM, TDE = time-dependent effect. In outline:
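Fluorescent BODIPY conjugate diluted in McCoy's medium to 1 and 10 μM and added to SKBR-3 cells (10,000/well, grown 24 h) at 37 °C. At 0, 12, 24, 36, 48 and 72 h, medium removed and cells washed twice with PBS. Cell-associated fluorescence read on a plate reader at 490/530 nm excitation/emission.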

In data set [4] the target is Receptor tyrosine-protein kinase erbB-2 (Homo sapiens) (UniProt P04626). In words: Inhibition of HER2 kinase domain phosphorylation in human SKBR3 cells at 0.4 uM by Western blot analysis. Format: cell-based. The following applies: SK-BR-3, TDE = time-dependent effect. In outline:
(§2)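 BT-474 cells (RPMI-1640) and SKBR-3 cells (McCoy's), each with 10% FBS and insulin, plated in triplicate flasks and treated after 24 h with 0.4 μM compound or left untreated at 37 °C, 5% CO2. Lysates made with protease and phosphatase inhibitors; 40 μg protein run on 10% SDS-PAGE. Blots probed with p-HER2 antibody (1:3000, 15 h, 4 °C), detected by ECL; total HER2 blotted with an anti-ECD antibody.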
(A western blot detects proteins with antibodies after separation by electrophoresis.)

Data set [5] shares this target. In words: Inhibition of HER2 kinase domain phosphorylation in human SKBR3 cells at 0.4 uM after 18 hrs by Western blot analysis. The class given is cell-based. The following applies: SK-BR-3. In outline:
as §2

Data set [6] has the same target. In words: Binding affinity to HER2 extracellular domain in human SKBR3 cells assessed as inhibition of HER3 binding at 0.5 uM after 24 hrs by confocal microscopy-based proximity ligation assay. The class given is cell-based. The following applies: SK-BR-3. In outline:
(§3)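 SKBR-3 cells seeded at 5 × 10^4 per chamber well and grown 24 h at 37 °C, then treated 24 h. Cells fixed in ice-cold methanol at −20 °C and blocked in 5% BSA 1 h. Primary antibodies anti-HER2 (rabbit) and anti-HER3 (mouse), each 1:400, applied overnight at 4 °C. Duolink PLA probes, ligation and amplification at 37 °C, then confocal imaging of red heterodimer spots.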

The target is the same in data set [7]. Nature of the data set: Binding affinity to HER2 extracellular domain in human SKBR3 cells assessed as inhibition of EGFR binding. The following applies: SK-BR-3. The class given is cell-based.
Data set [8] shares this target. In words: Inhibition of HER2 kinase domain phosphorylation in human BT474 cells at 0.4 uM by Western blot analysis. Format: cell-based. The following applies: BT-474, TDE = time-dependent effect. The method, boiled down:
as §2

The target is the same in data set [9]. In words: Binding affinity to HER2 extracellular domain in human SKBR3 cells assessed as inhibition of HER3 binding at 0.8 uM after 24 hrs by confocal microscopy-based proximity ligation assay. The class given is cell-based. Conditions: SK-BR-3. The method, boiled down:
as §3

For data set [10] the target is unchanged. In words: Inhibition of HER2 kinase domain phosphorylation in human BT474 cells at 0.4 uM after 18 hrs by Western blot analysis. Conditions: BT-474. The class given is cell-based. In outline: as §2

Molecules are shown by their SMILES. The source made the active and inactive calls. The rule behind the calls is not given here.

Receptor tyrosine-protein kinase erbB-2 (Homo sapiens), sequence (P04626 whole entry, the tested form may be a part): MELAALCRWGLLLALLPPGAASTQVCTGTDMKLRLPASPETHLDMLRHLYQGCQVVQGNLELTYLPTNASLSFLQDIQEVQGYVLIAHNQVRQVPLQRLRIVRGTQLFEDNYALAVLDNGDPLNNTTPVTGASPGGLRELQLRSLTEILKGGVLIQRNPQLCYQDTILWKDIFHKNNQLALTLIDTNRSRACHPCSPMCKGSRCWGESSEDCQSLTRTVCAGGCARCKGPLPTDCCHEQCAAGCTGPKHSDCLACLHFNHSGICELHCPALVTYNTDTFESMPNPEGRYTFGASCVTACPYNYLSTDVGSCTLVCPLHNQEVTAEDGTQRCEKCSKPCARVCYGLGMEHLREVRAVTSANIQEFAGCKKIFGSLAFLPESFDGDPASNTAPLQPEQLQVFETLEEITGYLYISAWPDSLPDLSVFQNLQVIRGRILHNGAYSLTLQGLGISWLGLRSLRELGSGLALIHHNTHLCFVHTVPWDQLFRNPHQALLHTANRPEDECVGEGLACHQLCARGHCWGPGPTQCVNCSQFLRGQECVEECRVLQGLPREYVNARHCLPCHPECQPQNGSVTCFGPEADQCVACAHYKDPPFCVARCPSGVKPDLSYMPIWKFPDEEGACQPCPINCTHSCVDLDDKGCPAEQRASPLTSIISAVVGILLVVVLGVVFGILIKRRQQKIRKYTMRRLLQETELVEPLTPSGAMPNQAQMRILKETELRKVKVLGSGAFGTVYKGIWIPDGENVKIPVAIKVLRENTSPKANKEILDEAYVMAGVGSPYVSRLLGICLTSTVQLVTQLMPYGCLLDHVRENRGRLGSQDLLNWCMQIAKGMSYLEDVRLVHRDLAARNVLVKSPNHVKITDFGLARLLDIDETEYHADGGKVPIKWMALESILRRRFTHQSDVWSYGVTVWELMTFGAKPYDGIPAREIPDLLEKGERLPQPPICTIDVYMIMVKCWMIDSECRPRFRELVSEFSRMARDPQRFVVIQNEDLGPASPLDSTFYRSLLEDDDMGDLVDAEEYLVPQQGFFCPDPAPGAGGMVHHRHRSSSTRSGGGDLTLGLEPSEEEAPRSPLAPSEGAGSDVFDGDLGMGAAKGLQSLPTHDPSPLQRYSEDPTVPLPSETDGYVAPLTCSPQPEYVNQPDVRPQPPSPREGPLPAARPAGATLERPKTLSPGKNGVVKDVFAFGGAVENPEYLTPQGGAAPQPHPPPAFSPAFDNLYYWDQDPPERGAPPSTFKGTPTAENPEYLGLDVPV

As for `Cc1cc(C)n2c1C=C1C=CC(CCCCC(=O)N[C@@H](CCCNC(=N)N)C(=O)NC(CC(=O)N[C@@H](Cc3ccccc3)C(=O)O)c3cccc4ccccc34)=[N+]1[B-]2(F)F` (stereo not given in full), the Drug uptake result is given as “Active” in data set [1], “Active” in the data set with SK-BR-3 [2] and “tde” in the data set on SK-BR-3 [3].
`N=C(N)NCCC[C@H](N)C(=O)NC(CC(=O)N[C@@H](Cc1ccccc1)C(=O)O)c1cccc2ccccc12` (stereo not given in full): the inhibition entry in data set [4] and in [8] was “tde” throughout. The inhibition entry in data set [5], in data set [7], in data set [9] and in data set [10] was “Active” in each case. Besides, the inhibition entry in [6] is “inactive”.

The values above are taken from ChEMBL document CHEMBL2401612, “Design, synthesis and characterization of peptidomimetic conjugate of BODIPY targeting HER2 protein extracellular domain” (Eur J Med Chem, 2013).
